Among the data in the RNAGym collection of RNA variant scans (doi:10.1126/science.aae0568) are yeast fitness values, retold here.

Variants at the floor of the assay were thinned out. Where only a bound is given, the exact number is not on record here.

Sequences and labels used below:
B1: tRNA (parent)
chain: GUUCCGUUGGCGUAAUGGUAACGCGUCUCCCUCCUAAGGAGAAGACUGCGGGUUCGAGUCCCGUACGGAACG

In the data set the parent is B1. In words: yeast fitness relative to wild type (ratio to wild type); higher = fitter; tRNA-Arg(CCU), competitive growth, 37 C, YPD. In short, it runs like this: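 For this measurement, the tRNA-Arg(CCU) gene was varied by chemical synthesis at a 3% per-site mutation rate across 69 sites, and each variant was placed at the native genomic locus in Saccharomyces cerevisiae. The pooled strains went through a 24-hour competition in YPD at 37°C in six parallel replicates, with amplicons from start and end populations read by 100-nucleotide paired-end sequencing. Darwinian fitness relative to wild type followed from the change in each genotype's frequency. Genotypes needed ≥ 100 starting reads, and estimates < 0.5 were set to 0.5.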
Regarding C49U G58A, the yeast fitness was 0.948. The value for C27A C31U A43G C61U A65C was 0.501. To U8C U16C A69C belongs 0.709; to A21C G68C A69U, not above 0.5. The value for U3A C5U C22G C34G A37G A65G was not above 0.5. As for U13C A37U, the yeast fitness was 0.543. To C5G G6A C30G belongs not above 0.5; to C27G C31G A36U A37U, 0.615. Regarding U26C C49G C55U, the yeast fitness was not above 0.5. With G18A C31U G41A, the yeast fitness was found to be 0.647.

Turning to G6A C22U A40G A43U C46G C49G C62U, the yeast fitness was not above 0.5. For the variant U13A C24U U35A A43C G50C, the yeast fitness is not above 0.5. For A15U U28A G68C, the yeast fitness is not above 0.5. With A37C G38A C66U, the yeast fitness is 0.587. The value for C4G G17A U28A C55U was not above 0.5; that for C4G A36C A37G U64A was not above 0.5; that for A37C A45U G68C was not above 0.5.

Take U3A G39A C55U U59G G68C: the yeast fitness is not above 0.5. To U8C C29G A37G G67C belongs 0.573; to C5G G63C, 0.626. The value for U3C U7C G41A A42C G50C A70G was not above 0.5; that for C24G G44C was 0.66; that for C5G G10C U35G G50A C55U A69C was 0.607. The value for C22G C60G C66A was not above 0.5; that for A14U A43U C55G was 0.511. For U2G G25A U53A, the yeast fitness was not above 0.5. The value for U47C A57U was 0.623. To U7C U35G U64C A70G belongs not above 0.5; to U7A C22A A57C, not above 0.5. For the variant C5G G51C C61G C66U, the yeast fitness was not above 0.5.

With G17A C30G A45G C61G, the yeast fitness was not above 0.5. To C11U A15U C33A belongs not above 0.5. To C22G C34G U35A A36U C55U belongs not above 0.5; to C27U C55U, 0.773; to C5G U13A C22G U59A, not above 0.5. A20C C22U C66U: the yeast fitness amounted to 0.622. The value for C27U U32C A65U A70C was not above 0.5. As to C22G U59A C66A, the yeast fitness turned out to be 0.554. To G17C C24A A45C belongs 0.508; to C4U G39A A42G G63A G67A, not above 0.5. The value for G23A C30A U54C C55U was not above 0.5. To C4G C22G C24U G41A A57U C66A belongs not above 0.5; to G41A A43G C66A, not above 0.5; to A45C C66G, 0.586. In the case of A37U G44A A57C C61G, the yeast fitness was 0.625. To U26A C33A A45C A65U G67C belongs not above 0.5. To U13C C31A C55A belongs 0.565. The value for U28A C31A A42C A45U G51A A65U was not above 0.5. U19G G56A C60U: the yeast fitness turned out to be 0.69.

With C29U G68A, the yeast fitness was 0.937. To C27A U28A G41A G48A A65G belongs not above 0.5; to C4U G23C A40U A42G A45G G51C C61U G63A, not above 0.5. Turning to C4A G23A C33G, the yeast fitness stood at 0.655. As to C4A A15C A43G, the yeast fitness is not above 0.5.

Turning to A15C C61U A69U, the yeast fitness turned out to be 0.571. Turning to C27G A36G G52C, the yeast fitness is not above 0.5. To G6A A20G A45G belongs 0.803; to U2A U16C U28A G50A, not above 0.5; to U8C G12A, 0.714. The value for C27U G38C A57U was 0.552; that for C11U A42G C60A was not above 0.5. The value for A65G A69U was 0.993; that for U2C A14G G18A U32A G44A A65C was 0.539. As for A21C A70C, the yeast fitness was 0.798. To U2A G9C U16G U32G U47A A57C C62U belongs not above 0.5; to G52A A69C, 0.738; to G44C G67C, 0.823.

Regarding U8A G9C G38A A40C, the yeast fitness was not above 0.5. To U2C U54A belongs 0.612. The value for C4U U8C U47A was 0.601; that for C5A A45C C46G G48C U64C was not above 0.5; that for G17C C24G G63C was not above 0.5. Turning to C60A A65G, the yeast fitness was determined as 0.573.

On to U13C C24G, for which the yeast fitness came to 0.672. The value for U2A C24G A37C G56C was not above 0.5; that for C27A A57C C62U was 0.531. The value for A20U C22G A40G was 0.745; that for G6A G56C was 0.672.

As for U28C G68C, the yeast fitness stood at 0.884. The value for A14G A20C C30U C66U was not above 0.5; that for A14C C24A U32G G41C was 0.501. The value for C4U A20G A69C was 0.817. For G9A C29U U47A A65U, the yeast fitness is not above 0.5. To C5A C27U A37U belongs not above 0.5. To G6C U8C G25A belongs 0.581. Consider U7C C24A, for which the yeast fitness worked out at 0.623. Regarding U47C A65C, the yeast fitness stood at 1.04.

Regarding A37G A65U, the yeast fitness was determined as 0.598.

On to C34A G68C, for which the yeast fitness is 0.841. To G9A C24U C30U U32G A65C C66G belongs not above 0.5. Regarding C29U G38C A43U C55U, the yeast fitness came out at 0.516. The value for G10A A37G C49G was not above 0.5; that for C22U C24A U28G was 0.542. To A21U U26G G44A belongs 0.511; to A14G A42U G68C, not above 0.5. For the variant U8A A69G, the yeast fitness was found to be 0.604. To C46A G58A belongs 0.837; to G9A C11U C29A U53G, not above 0.5; to U2C C24A C66U, 0.61.

As to G6A C31U A43U, the yeast fitness worked out at 0.529.

With C4U G6A A36C, the yeast fitness is not above 0.5. To C33G A57U G68A A69U belongs not above 0.5; to A14G U47A G56A, 0.724; to C27U C46G A69C, 0.757.

As to U2C G51C, the yeast fitness came out at 0.687. To U8A A15U C61U belongs not above 0.5; to A21G G25A G48C C62A, not above 0.5; to U8C C11A A20U C66U, not above 0.5.

Consider C11A A42U A69U, for which the yeast fitness is not above 0.5. To U2G C4U C27A C66A belongs not above 0.5; to U3G A15G C24G G50A C55U, 0.613.

Regarding U16A C31A G51A, the yeast fitness is 0.552.

In the case of C4U A36G G44C G63A, the yeast fitness came out at 0.572. The value for G6C U8C C60A C62U was not above 0.5; that for C4U G63A was 0.894; that for U3A C31U A40C was 0.566. To G25C A40C C49U belongs 0.76; to A15C C29U G39C A42U G50U G51C A65U, 0.527. To A36U C61U belongs 0.693. With C22U G25A G50A A69U, the yeast fitness is not above 0.5.

For the variant A21C A36G G67C, the yeast fitness was not above 0.5. C29G A37G G51A C55A: the yeast fitness was not above 0.5. The value for A21C C29U A57U C60U C62U C66U was 0.564; that for C11G C27G A70G was not above 0.5. The value for C4A U8C was 0.887; that for C11U U35C U64A was not above 0.5; that for C5U U47A was 1.06. In the case of U13A G23C U32G G58C C61A A65U, the yeast fitness was not above 0.5. To U13G A42C U64C belongs 0.715. The value for G41C A57U G63A was 0.567; that for U28G U59A A70C was not above 0.5; that for A14C G18A A42G C46A was not above 0.5. To A20U G23A C49U belongs 0.609; to U35G A43G, 0.725. In the case of G39C G44C G52C, the yeast fitness was 0.623. The value for U16G U32G C46U C49U was not above 0.5; that for C29G C46U A57G was 0.642; that for C24A C49U was 0.614.

As for C31U A45C, the yeast fitness is 1.25.

For U3A G23C C46A C49A C61G, the yeast fitness was not above 0.5. To G10A A14G A36G belongs not above 0.5; to A15U C24U C27U G67A, not above 0.5; to U7G G67C, 0.856. The value for G10A U26A was 0.731; that for G18A A42C C61A was not above 0.5. The value for G10A A14U A21C C29U C60A was 0.647; that for U16C G17C A21C C66U G68A was not above 0.5; that for C22G U28A G67C was not above 0.5.

As to C4U U35G A45U, the yeast fitness is 0.583.

For G23A C27U A37U, the yeast fitness came to 0.58. For the variant C11A A43G G50C G56C, the yeast fitness was not above 0.5. The value for G12A U19C G23A U32C A43C G48C U64C was not above 0.5. The value for G17A A20G C30A was 0.628; that for C27A G39A A57G G68A was not above 0.5. The value for C4U C5A U59C C60G was not above 0.5.

On to C4G C24U A40G, for which the yeast fitness is not above 0.5. The value for U2A G48A was 0.978; that for G10A C62U G67C was 0.636; that for G6A A20C C61G G68C was not above 0.5.

With C4G G6A U64A, the yeast fitness came out at 0.651.

Regarding A21C C22A C29U C49G, the yeast fitness is not above 0.5. The value for G12C U16A C60G C61U was not above 0.5. To U3C C22U G48A belongs 0.955; to C11A G23C A42U, not above 0.5. The value for C5U A20U U26A C49A A57C C62U was not above 0.5. Take U3G C5G U19C C66U: the yeast fitness was determined as 0.57. To A15G U54A A70U belongs 0.564.
